Experimental data from different studies.
Lines come from different studies, so protocols differ.
Cell line: MCF7
Read-out: cell growth or viability

Compound	method	concentration	time	measurement	result
COc1ccc(C(=O)/C=C/c2cccnc2)cc1S(N)(=O)=O	SRB	10 µM		inhibition	93%
c1ccc2[nH]c(-c3ccncc3)nc2c1	MTT		48 h	IC50	> 100 µM
COc1ccc(C(=O)/C=C/c2cccc(Cl)c2Cl)cc1S(N)(=O)=O	SRB	10 µM		inhibition	140%
COc1cccc(-c2nc3ccccc3[nH]2)c1	MTT		48 h	IC50	51.4 µM
COc1ccc(Cc2nc(/N=C3\NC(=O)N(C)C3=O)n(C)c2Cc2ccc(O)cc2)cc1				EC50	5.9 µM
CC(C)c1cnn2c(NCc3ccccc3)cc(NC[C@H]3CCNC[C@@H]3O)nc12		0.1 µM	9 days	inhibition	~50%
COc1cc(CNC(=O)CCCC/C=C/C(C)C)ccc1O	SRB	10 µM		inhibition	24%
Clc1ccc(-c2nc3ccccc3n2Cc2ccccc2)cc1Cl	MTT			IC50	62.4 µM
COc1ccc(C(=O)/C=C/c2ccccc2Br)cc1S(N)(=O)=O	SRB	10 µM		inhibition	171%
COc1cc(C(CC(=O)c2ccc(Br)cc2)NCCc2ccc(O)c(O)c2)ccc1O (stereo not shown)	MTT			TGI	0.4 µM
COc1ccc(C(=O)/C=C/c2cccc(Br)c2)cc1S(N)(=O)=O	SRB	10 µM		inhibition	177%
C[C@]12CC[C@@H]3c4ccc(O)cc4CC[C@H]3[C@@H]1CC[C@@H]2O	ATP luminescence		72 h	EC50	22.5 µM
COc1ccc(C(=O)/C=C/c2cc3c(cc2Br)OCO3)cc1S(N)(=O)=O	SRB	10 µM		inhibition	102%
CCCCCCCCCCCCNC(=S)NCCCC[C@H](NC(=O)OCc1ccccc1)C(=O)N[C@@H](C)C(=O)N[C@@H](CCCNC(=N)N)C(N)=O	MTT		72 h	EC50	64.7 to 76.6 µM
COc1ccc(C(=O)/C=C/c2ccc(Cl)c(Cl)c2)cc1S(N)(=O)=O	SRB	10 µM		inhibition	149%
COc1cccc2c1C(=O)c1c(O)c3c(c(O)c1C2=O)C[C@@](O)(C(=O)CO)C[C@@H]3O[C@H]1C[C@H](N)[C@H](O)[C@H](C)O1	MTT		48 h	IC50	0.06 µM
CCCCCCCCCCCCNC(=O)NCCCC[C@H](NS(C)(=O)=O)C(=O)N[C@H](C)C(=O)N[C@@H](CCCNC(=N)N)C(N)=O	MTT		72 h	EC50	69.2 to 78.9 µM
Cc1ccc2nc(-c3ccco3)[nH]c2c1	MTT		48 h	IC50	> 100 µM
COc1cc(C(CC(N)=O)NCCc2ccc(O)c(O)c2)ccc1O (stereo not shown)	MTT			TGI	52 µM
C=CCn1c(-c2ccc(OC)c(OC)c2)nc2ccccc21	MTT			IC50	37 µM
COc1ccc(C(=O)/C=C/c2ccc3c(c2)OC(F)(F)O3)cc1S(N)(=O)=O	SRB	10 µM		inhibition	7%
Cc1ccc2nc(-c3ccncc3)[nH]c2c1	MTT		48 h	IC50	54.6 µM
COc1cc(C(CC(=O)c2ccc(Cl)cc2)NCCc2ccc(O)c(O)c2)ccc1O (stereo not shown)	MTT			TGI	3.05 µM
C=CCn1c(-c2ccc([N+](=O)[O-])cc2)nc2ccccc21	MTT			IC50	34.1 µM
COc1cc(C(CC(=O)c2ccc(C(C)(C)C)cc2)NCCc2ccc(O)c(O)c2)ccc1O (stereo not shown)	MTT			TGI	4.24 µM
COc1ccccc1/C=C/C(=O)c1ccc(OC)c(S(N)(=O)=O)c1	SRB		48 h	GI50	2.7 µM
CCOc1cc(-c2nc3ccccc3[nH]2)ccc1O	MTT		48 h	IC50	59.2 µM
CCCCCCCCCCCCNC(=S)NCCCC[C@H](NS(C)(=O)=O)C(=O)N[C@@H](C)C(=O)N[C@@H](CCCNC(=N)N)C(N)=O	MTT		72 h	EC50	63.7 to 84.3 µM
